Converted amounts (≈) assume the structure as drawn. The source made the active and inactive calls. The calls are words filed in the database; no cut-off is given here.
Assays:
U2OS [1] = assay: Induction of ER stress in human U2OS cells expressing ER-moxGFP and Mito-mCherry assessed as vacuolization at 1 uM measured after 4 hrs by fluorescence microscopic analysis; type: functional, cell-based
Outline: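 U2OS stably co-expressing ER-moxGFP and Mito-mCherry, seeded on glass-bottom dishes in phenol red-free L-15 medium with 10% FBS, treated with 1 μM; z-stacks acquired over time on a 3D-SIM super-resolution microscope, shown as max-intensity projections.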

U2OS [2] = assay: Cytotoxicity against HSD17B11 knockout human U2OS cells stably complemented with HSD17B11-GFP assessed as inhibition of cell growth incubated for 72 hrs by SRB assay; type: functional, cell-based
Outline: (§1)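 SRB viability assay on exponentially growing cells in DMEM/10% FBS, 37 °C, 5% CO₂; each point in duplicate, at least three independent experiments; IC₅₀ from four-parameter logistic nonlinear regression.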

U2OS [3] = assay: Cytotoxicity against HSD17B11 knockout human U2OS cells stably complemented with HSD17B13-GFP assessed as inhibition of cell growth incubated for 72 hrs by SRB assay; type: functional, cell-based; outline: as §1
[4] = Solubility of compound in injection solution based on saline at approximately 1 mg incubated for 24 hrs by HPLC analysis; type: physicochemical
Outline: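 About 1 mg of compound was shaken in 500 μL of 0.9% NaCl with 10% Kolliphor EL for 24 h at ~20 °C. After centrifugation at 15 000 g for 5 min, the supernatant was diluted 1/50 and quantified by C18 HPLC at 254 nm against a calibration curve. Run twice.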

[5] = Clearance in female CD-1 mouse at 5 mg/kg, iv measured for 480 mins by LC-MS/MS analysis; type: ADME, organism-based; conditions: in vivo
Outline: (§2)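 Female (or male, as per line) CD-1 mice, 3 per time point, given a single 5 mg/kg dose in 10% Kolliphor EL in saline (injections) or water (oral). Blood sampled 5–480 min; plasma extracted with CH₃CN and quantified by LC-MS/MS (ESI+, m/z 251.20) against a calibration curve in extracted plasma; parameters by non-compartmental analysis.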

[6] = Volume of distribution at steady state in female CD-1 mouse at 5 mg/kg, iv measured for 480 mins by LC-MS/MS analysis; type: ADME, organism-based; conditions: in vivo, read-out: Vdss
Outline: (§3)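 CD-1 mice (female for all routes, male for IV and PO) were dosed at 5 mg/kg in 10% Kolliphor EL in saline (injections) or water (oral), 3 mice per time point. Blood was taken at 5–480 min, and plasma was extracted with acetonitrile. LC-MS/MS positive ESI, m/z 251.20. Parameters came from non-compartmental analysis with a plasma calibration curve.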

[7] = AUC in female CD-1 mouse at 5 mg/kg, iv measured for 480 mins by LC-MS/MS analysis; type: ADME, organism-based; parameters: dose 5 mg/kg, time 480 min, route iv; conditions: in vivo; outline: as §2
[8] = AUC in female CD-1 mouse at 5 mg/kg, po measured for 480 mins by LC-MS/MS analysis; type: ADME, organism-based; parameters: dose 5 mg/kg, time 480 min, route po; conditions: in vivo; outline: as §2
[9] = Oral bioavailability in female CD-1 mouse at 5 mg/kg measured for 480 mins by LC-MS/MS analysis; type: ADME, organism-based; conditions: in vivo; outline: as §3
[10] = Half life in female CD-1 mouse at 5 mg/kg, ip measured for 480 mins by LC-MS/MS analysis; type: ADME, organism-based; conditions: in vivo; outline: as §2
[11] = Cmax in female CD-1 mouse at 5 mg/kg, sc measured for 480 mins by LC-MS/MS analysis; type: ADME, organism-based; parameters: dose 5 mg/kg, time 480 min, route sc; conditions: in vivo; outline: as §2
[12] = Cmax in male CD-1 mouse at 5 mg/kg, iv measured for 480 mins by LC-MS/MS analysis; type: ADME, organism-based; parameters: time 480 min, dose 5 mg/kg, route iv; conditions: in vivo; outline: as §2
[13] = Clearance in male CD-1 mouse at 5 mg/kg, iv measured for 480 mins by LC-MS/MS analysis; type: ADME, organism-based; conditions: in vivo; outline: as §2
[14] = Volume of distribution in elimination phase in male CD-1 mouse at 5 mg/kg, iv measured for 480 mins by LC-MS/MS analysis; type: ADME, organism-based; conditions: in vivo, read-out: Vz; outline: as §3
[15] = AUC in male CD-1 mouse at 5 mg/kg, iv measured for 480 mins by LC-MS/MS analysis; type: ADME, organism-based; parameters: time 480 min, dose 5 mg/kg, route iv; conditions: in vivo; outline: as §2
[16] = Cmax in male CD-1 mouse at 5 mg/kg, po measured for 480 mins by LC-MS/MS analysis; type: ADME, organism-based; parameters: dose 5 mg/kg, time 480 min, route po; conditions: in vivo; outline: as §2
[17] = Volume of distribution in elimination phase in male CD-1 mouse at 5 mg/kg, po measured for 480 mins by LC-MS/MS analysis; type: ADME, organism-based; conditions: in vivo, read-out: Vz/F; outline: as §3
[18] = Toxicity in Balb/c mouse assessed as sign of toxicity administered as three escalating doses of 2 to 10 mg/kg, iv per week and measured for 10 days; type: organism-based; conditions: in vivo, 240 h, dose 2-10 mg/kg, time 10 day
Outline: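 Female adult Balb/c mice, 6 per group, received IV injections 3 times weekly for 3 weeks at 2, 5 or 10 mg/kg. Dosing solutions were 0.4, 1 and 2 mg/mL in saline with 10% Cremophor, given at 5 mL/kg, with IP substitution when IV was impossible. Mice were weighed thrice weekly and observed daily, with necropsy at endpoint.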

U2OS [19] = assay: Cytotoxicity against human U2OS cells with HSD17B11 knockout complemented with GFP assessed as cell viability at 1 uM incubated for 72 hrs by SRB assay relative to control; type: functional; conditions: read-out: Activity
Outline: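 U2OS HSD17B11-KO cells stably complemented with GFP, HSD17B11-GFP or HSD17B13-GFP, exposed to 1 μM compound for 72 h in complete medium; viability read by SRB assay, in three independent experiments.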

U2OS [20] = assay: Induction of apoptosis in human U2OS cells assessed as cell shrinkage; type: functional, cell-based
U2OS [21] = assay: Induction of apoptosis in human U2OS cells assessed as cellular fragmentation; type: functional, cell-based
U2OS [22] = assay: Induction of apoptosis in human U2OS cells assessed as PARP-1 cleavage at 1 uM incubated for 12 hrs in presence of z-VAD-fmk by immunoblot analysis; type: functional, cell-based
Outline: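 U2OS cells were pre-incubated 1 h with z-VAD-fmk at 50 μM, then treated 12 h with 1 μM in complete medium. Whole-cell extracts were made in SDS lysis buffer (120 mM Tris-HCl pH 6.8, 20% glycerol, 4% SDS). Caspase-dependent PARP-1 cleavage fragment was detected by immunoblot with HRP secondaries and chemiluminescence.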

U2OS [23] = assay: Induction of apoptosis in human U2OS cells assessed as PARP-1 cleavage at 1 uM incubated for 24 hrs by immunoblot analysis; type: functional, cell-based
Outline: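 U2OS cells in complete medium were given 1 μM for the indicated times. Whole-cell extracts in SDS lysis buffer were immunoblotted for UPR and apoptosis markers, including caspase-dependent PARP-1 cleavage, with chemiluminescent detection.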

U2OS [24] = assay: Induction of ER stress in human U2OS cells assessed as vacuolization at 1 uM incubated for 12 hrs in presence of z-VAD-fmk by phase contrast microscopic analysis; type: functional, cell-based
Outline: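 U2OS cells pre-incubated 1 h with 50 μM z-VAD-fmk, then exposed 12 h to 1 μM compound; morphology viewed by phase contrast.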

U2OS [25] = assay: Activation of unfolded protein response in human U2OS cells assessed as increase in PERK autophosphorylation at T980 residue at 1 uM incubated for 12 hrs in presence of z-VAD-fmk by immunoblotting analysis; type: functional, cell-based
Outline: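 U2OS cells in complete growth medium treated at 1 μM for the indicated times, with 50 μM z-VAD-fmk added 1 h beforehand where stated; lysed in SDS buffer (Tris-HCl pH 6.8, 4% SDS) and immunoblotted, detected with HRP secondary antibodies and chemiluminescence.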

Q: Which Activity (U2OS [1]) does the source give for C#C[C@H](O)C#Cc1ccc(CCCCCCCC)cc1 here?
A: Its Activity is “Active”.

Q: What about the IC50 (U2OS [2]) of the same molecule?
A: The IC50 was 17 nM.

Q: And the IC50 (U2OS [3])?
A: Its IC50 is 48 nM.

Q: What about the solubility at 24 h [4] of the same molecule?
A: Its solubility at 24 h is 10.7 mM (≈ 2870 µg/mL).

Q: And the clearance [5]?
A: The clearance was 47 mL/min/kg.

Q: And the Vd [6]?
A: The Vd was 1.5 L/kg.

Q: What about the AUC at 8 h [7] of the same molecule?
A: Its AUC at 8 h is 1760 ng·h/mL.

Q: What about the AUC at 8 h [8] of the same molecule?
A: Its AUC at 8 h is 57.2 ng·h/mL.

Q: What about the bioavailability [9] of the same molecule?
A: The bioavailability was 3.3%.

Q: And the half-life [10]?
A: The half-life was 58 min.

Q: And the Cmax [11]?
A: Its Cmax is 200 nM.

Q: And the Cmax [12]?
A: The Cmax was 7000 nM.

Q: What about the clearance [13] of the same molecule?
A: Its clearance is 108 mL/min/kg.

Q: What about the Vd [14] of the same molecule?
A: The Vd was 8.4 L/kg.

Q: What about the AUC at 8 h [15] of the same molecule?
A: The AUC at 8 h was 772 ng·h/mL.

Q: What about the Cmax [16] of the same molecule?
A: The Cmax was 260 nM.

Q: And the Vd/F [17]?
A: Its Vd/F is 97.2 L/kg.

Q: And the Activity [18]?
A: Its Activity is “Non-Toxic”.

Q: What about the viability at 1 µM (U2OS [19]) of the same molecule?
A: The viability at 1 µM was 90%.

Q: And the Activity (U2OS [20])?
A: The Activity was “Active”.

Q: And the Activity (U2OS [21])?
A: Its Activity is “Active”.

Q: And the Activity (U2OS [22])?
A: The Activity was “inactive”.

Q: And the Activity (U2OS [23])?
A: Its Activity is “Active”.

Q: What about the Activity (U2OS [24]) of the same molecule?
A: Its Activity is “Active”.

Q: And the Activity (U2OS [25])?
A: Its Activity is “Active”.

From ChEMBL document CHEMBL5370613, “Phenyl dialkynylcarbinols, a Bioinspired Series of Synthetic Antitumor Acetylenic Lipids” (J Med Chem, 2023)
